Measurements from different studies.
Protocols differ between the studies behind these lines.
Target: Tyrosine-protein kinase FRK (FRK, Homo sapiens, UniProt P42685)

SMILES	read-out	method	tested at	remaining binding
Cc1cnn2ncc(-c3ccnc(N(C)C)n3)c2c1	binding	competition with immobilised ligand	1 µM	100%
CN1CCN(c2cnc3c(C4CCN(C(=O)c5ccc(OC(F)(F)F)cc5N)CC4)ncnc3c2)CC1	cell-free assay	competition with immobilised ligand	1 µM	100%
O=C(NCC1CCOCC1)c1n[nH]cc1NC(=O)c1c(F)cccc1F	binding	competition with immobilised ligand	1 µM	100%
c1cnn2ncc(-c3ccnc(N4CCC45COC5)n3)c2c1	binding		1 µM	82%
CNC(=O)Nc1ccc2c(c1)[C@@]1(CC2)OC(=O)N(CC(=O)N(Cc2ccc(F)cc2)[C@@H](C)C(F)(F)F)C1=O	cell-free assay	competition with immobilised ligand	1 µM	95%
COc1cnc(Nc2cccc(S(N)(=O)=O)c2)nc1N1CCN(c2ccccc2)CC1	binding	competition with immobilised ligand	1 µM	100%
CC1CCCN1c1nccc(-c2cnn3ncccc23)n1 (stereo not shown)	binding	competition with immobilised ligand	1 µM	88%
O=C(NCCCN1CCOCC1)c1ccc(Nc2nccc(-c3cc4ccccc4s3)n2)cc1	binding	competition with immobilised ligand	1 µM	99%
O=C(Nc1ccc(Oc2ccc(F)cc2)cc1)N1CCc2ncccc2[C@H]1c1ccc(F)cc1	cell-free assay	competition with immobilised ligand	1 µM	93%
CN(C)c1nccc(-c2cnn3ncccc23)n1	binding	competition with immobilised ligand	1 µM	100%
O=C(NCCCN1CCOCC1)c1ccc(Nc2ncc(Cl)c(-c3ccc(Cl)s3)n2)cc1	binding	competition with immobilised ligand	1 µM	100%
Nc1cnc(N2CCc3cc(S(=O)(=O)Nc4c(F)cc(Cl)cc4F)cc(N4CCCC4=O)c32)nc1	cell-free assay	competition with immobilised ligand	1 µM	62%
O=C(c1ccc(Nc2ncc(Cl)c(-c3ccc(Cl)s3)n2)cc1)N1CCC(N2CCCC2)CC1	binding	competition with immobilised ligand	1 µM	97%
COc1ccnn2ncc(-c3ccnc(N(C)C)n3)c12	binding		1 µM	92%
c1cncc(-c2cccc(Nc3nccc(NC4CCCCC4)n3)c2)c1	binding	competition with immobilised ligand	10 µM	53%
O=C(Nc1cnc(Oc2ccc(F)cc2)nc1)N1CCc2ncccc2[C@@H]1c1ccc(F)cc1	cell-free assay	competition with immobilised ligand	1 µM	98%
C=CC(=O)N1CCC(C(=O)NCC(=O)N2CCN(c3nc(-c4cnc(N)nc4C(F)F)nc(N4CCOCC4)n3)CC2)CC1	binding	competition with immobilised ligand	1 µM	100%
CNC(=O)[C@@H]1CC[C@@H](n2c(-c3ccc4cnccc4c3)nc3ccc(C(=O)NCc4cccc(C(N)=O)c4)cc32)C1	binding	competition with immobilised ligand	1 µM	100%
CS(=O)(=O)N1CCCC(NC(=O)[C@H](CCC2CCCCC2)NC(=O)c2ccc(CNc3ncnc4c3nnn4-c3ccccc3)cc2)C1 (stereo partly shown)	cell-free assay	competition with immobilised ligand	0.1 µM	60%
N[C@@H]1CCN(c2nccc(-c3cnn4ncccc34)n2)C1	binding		1 µM	97%
CO[C@@H](C)c1c(Nc2ccc([C@H](N(C)C(=O)C3CCS(=O)(=O)CC3)C(F)(F)F)cc2)cnc2cc(Cl)nn12	cell-free assay	competition with immobilised ligand	1 µM	80%
C[C@@H]1CCN(c2nccc(-c3cnn4ncccc34)n2)C1	binding		1 µM	100%
